For one assay, the system named is Bradyrhizobium japonicum. As to the kind of experiment: Ratio of Kcat to Km for Bradyrhizobium japonicum beta-Lactamase BJP-1.
Assay [1] relates to Pectobacterium atrosepticum. As to the kind of experiment: Activity of Erwinia carotovora subsp. atroseptica DSM 30184 beta-lactamase CAR-1. The gist of the method:
(§1)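 Recombinant CAR-1, expressed in E. coli BL21(DE3)/pET9-CAR-1 and purified by DEAE-Sepharose then Mono Q chromatography in Zn-containing buffers. Enzyme was diluted in HZN buffer (50 mM HEPES-NaOH pH 7.5, 50 µM ZnSO4) with 20 µg/ml BSA and used at 1.9–3,800 nM.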

Assay [2] deals with Pectobacterium atrosepticum. The assay is described as follows: Ratio of Kcat to Km for Erwinia carotovora subsp. atroseptica DSM 30184 beta-Lactamase CAR-1. The gist of the method:
as §1

This is an account of results in ChEMBL document CHEMBL1275443, “Functional diversity among metallo-beta-lactamases: characterization of the CAR-1 enzyme of Erwinia carotovora” (2008).

Regarding `C[C@@H](O)[C@H]1C(=O)N2C(C(=O)O)=C(SCCNC=N)C[C@H]12`, the kcat/Km in the assay on Bradyrhizobium japonicum came out at 6 ×10⁴ /M/s.

What is called Km is the substrate concentration at which the rate is half of its maximum. The kcat is the maximal rate divided by the concentration of active sites. With `CO[C@@]1(NC(=O)Cc2cccs2)C(=O)N2C(C(=O)O)=C(COC(N)=O)CS[C@@H]21`, in assay [1], the Km was > 1570 µM and the catalytic constant (kcat) is > 7 s⁻¹. Moreover, the kcat/Km in assay [2] was determined as 4.7 ×10³ /M/s. Further, the kcat/Km in the assay on Bradyrhizobium japonicum is 7.1 ×10⁴ /M/s.

In the case of `CC1(C)S[C@@H]2[C@H](NC(=O)[C@H](C(=O)O)c3ccsc3)C(=O)N2[C@H]1C(=O)O`, in assay [1], the Km is 640 µM and the kcat was 9 s⁻¹. In addition, the kcat/Km in assay [2] was found to be 1.3 ×10⁴ /M/s.

As for `C[C@@H](O)[C@H]1C(=O)N2C(C(=O)O)=C([C@H]3CCCO3)S[C@H]12`, in assay [1], the Km is 120 µM. For the same molecule, the kcat in assay [1] turned out to be 5 s⁻¹. Besides, the figures for the kcat/Km (in assay [2]; in the assay with Bradyrhizobium japonicum) were 4.4 ×10⁴ /M/s and 6.8 ×10³ /M/s, respectively.

Turning to `CC1(C)S[C@@H]2[C@H](NC(=O)[C@H](N)c3ccccc3)C(=O)N2[C@H]1C(=O)O`, the Km in assay [1] stood at 1600 µM. In assay [1], the kcat was found to be 5 s⁻¹. The kcat/Km in assay [2] turned out to be 3.2 ×10³ /M/s; in the assay on Bradyrhizobium japonicum it was 1.9 ×10⁴ /M/s.

Regarding `CO/N=C(\C(=O)N[C@@H]1C(=O)N2C(C(=O)O)=C(CSc3nc(=O)c(O)nn3C)CS[C@H]12)c1csc(N)n1`, the Km in assay [1] was found to be 130 µM. Also, the catalytic constant (kcat) in assay [1] is 13 s⁻¹. The results for the kcat/Km (in assay [2]; in the assay on Bradyrhizobium japonicum) were 9.9 ×10⁴ /M/s and 9.6 ×10⁴ /M/s, respectively.

As for `CC(=O)OCC1=C(C(=O)O)N2C(=O)[C@@H](NC(=O)Cc3cccs3)[C@H]2SC1`, in assay [1], the Michaelis constant (Km) amounted to 200 µM and the kcat was 240 s⁻¹. For the same molecule, the kcat/Km in assay [2] is 1.2 ×10⁶ /M/s.

Consider `CO/N=C(\C(=O)N[C@@H]1C(=O)N2C(C(=O)O)=C(COC(N)=O)CS[C@H]12)c1ccco1`, for which the Km in assay [1] is 110 µM. Moreover, the kcat in assay [1] turned out to be 400 s⁻¹. Further, the kcat/Km in assay [2] was determined as 3.6 ×10⁶ /M/s; in the assay on Bradyrhizobium japonicum, 5 ×10⁵ /M/s.

For `CC1(C)S[C@@H]2[C@H](NC(=O)Cc3ccccc3)C(=O)N2[C@H]1C(=O)O`, the Km in assay [1] is 200 µM. Besides, in assay [1], the kcat was determined as 2 s⁻¹. Besides, the kcat/Km came out at 9.2 ×10³ /M/s in assay [2] and 1.3 ×10⁵ /M/s in the assay on Bradyrhizobium japonicum.

`CO/N=C(\C(=O)N[C@@H]1C(=O)N2C(C(=O)O)=C(COC(C)=O)CS[C@H]12)c1csc(N)n1`: in assay [1], the Km turned out to be 160 µM and the kcat came to 250 s⁻¹. The kcat/Km in assay [2] came out at 1.5 ×10⁶ /M/s. Moreover, the kcat/Km in the assay on Bradyrhizobium japonicum is 1.4 ×10⁵ /M/s.

As for `CC(C)(O/N=C(\C(=O)N[C@@H]1C(=O)N2C(C(=O)[O-])=C(C[n+]3ccccc3)CS[C@H]12)c1csc(N)n1)C(=O)O`, in assay [1], the Km was > 561 µM and the turnover number (kcat) is > 160 s⁻¹. Moreover, the kcat/Km in assay [2] came out at 2.9 ×10⁵ /M/s.

Turning to `CCN1CCN(C(=O)N[C@@H](C(=O)N[C@@H]2C(=O)N3[C@@H]2SC(C)(C)[C@@H]3C(=O)O)c2ccccc2)C(=O)C1=O`, in assay [1], the Km stood at 340 µM and the kcat stood at 9 s⁻¹. Moreover, in assay [2], the kcat/Km amounted to 2.6 ×10⁴ /M/s. Also, in the assay with Bradyrhizobium japonicum, the kcat/Km amounted to 6.7 ×10⁴ /M/s.

For `CO/N=C(\C(=O)N[C@@H]1C(=O)N2C(C(=O)[O-])=C(C[N+]3(C)CCCC3)CS[C@H]12)c1csc(N)n1`, in the assay on Bradyrhizobium japonicum, the kcat/Km was 2 ×10² /M/s.
